An excerpt weighted towards active compounds, which were near 3.8% of everything screened.
KCNK3 inh = human KCNK3 channel inhibition, primary screen; O14649; CHO-KCNK3 thallium flux, FluxOR fluorescence; active compounds read low; B-score at 10 µM; hit rate 0.84% among 340,000; AID 602410;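 active = B-score under library mean minus 4 SD, starting fluorescence ratio at most library mean plus 5 SD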;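 note: more negative B-score means stronger inhibition of thallium flux through KCNK3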
KCNQ1 block = blocks the human KCNQ1 potassium channel; CHO-K1 KCNQ1, FluxOR thallium flux fluorescence; active compounds read high; B-score at 10 µM; hit rate 1.3% among 310,000; AID 2642;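 active = compounds whose thallium flux B-score, printed positive for inhibition, exceeds three library SD while starting fluorescence stays within three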;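 note: channel opened by potassium depolarization with thallium stimulus after 20 min compound exposure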
hERG rescue = compounds protecting human hERG from proarrhythmic drug block; Q12809; CHO-hERG, FluxOR thallium flux, dofetilide IC70 present; activation (rescue from dofetilide block), less the hit threshold, % at 10 µM; hit rate 0.51% among 310,000;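 active = activation above the mean of controls blocked by dofetilide plus 5 SD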;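 note: thallium influx through hERG after potassium depolarization seen as dye fluorescence rise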
Kir21 block = inhibitors of mouse Kir2.1 inward-rectifier potassium channel; P35561; HEK293-Kir2.1, FluxOR thallium flux fluorescence; active compounds read low; B-score at 10 µM; hit rate 0.85% among 310,000; AID 1672;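 active = fluorescence ratio B-score at or below minus 3 SD of library scores, with starting-brightness B-score within 2 SD, cut at about -4.2 in these data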;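 note: channel flux triggered by added potassium and thallium sulfate stimulus; B-score of peak minus minimum fluorescence over baseline after thallium stimulus; more negative B-score means stronger Kir2.1 block with less thallium influx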
KCNQ1 pot = potentiators or activators of human KCNQ1 potassium channel; CHO-K1 KCNQ1, thallium flux FluxOR fluorescence; active compounds read high; hit rate 0.35% among 310,000; P51787; B-score at 10 µM; AID 2648;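 active = fluorescence ratio B-score, a plate-corrected score, at least three library SD, with initial intensity B-score within 5 SD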
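Assay system: CHO-K1 cells stably expressing KCNQ1. Medium: assay buffer for compound exposure, DMSO matched across wells. Timing: 37 °C overnight plating, 90-min dark dye load, 20-min compound pretreatment. Signal: kinetic FluxOR fluorescence, 10 s baseline plus 110 s post-stimulus.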
KCNK9 block = inhibitors of human KCNK9 two-pore domain potassium channel. Q9NPC2. HEK293 KCNK9, FluxOR thallium flux fluorescence; active compounds read low. B-score at 10 µM. hit rate 1.2% among 310,000. AID 488922;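 active = ratio B-score over 3 SD below the library mean, with starting fluorescence within 5 SD of its mean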;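 note: negative B-score means less thallium flux so channel inhibition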
Target sequence (Q9NPC2 whole entry, looked up, the tested form may be a part): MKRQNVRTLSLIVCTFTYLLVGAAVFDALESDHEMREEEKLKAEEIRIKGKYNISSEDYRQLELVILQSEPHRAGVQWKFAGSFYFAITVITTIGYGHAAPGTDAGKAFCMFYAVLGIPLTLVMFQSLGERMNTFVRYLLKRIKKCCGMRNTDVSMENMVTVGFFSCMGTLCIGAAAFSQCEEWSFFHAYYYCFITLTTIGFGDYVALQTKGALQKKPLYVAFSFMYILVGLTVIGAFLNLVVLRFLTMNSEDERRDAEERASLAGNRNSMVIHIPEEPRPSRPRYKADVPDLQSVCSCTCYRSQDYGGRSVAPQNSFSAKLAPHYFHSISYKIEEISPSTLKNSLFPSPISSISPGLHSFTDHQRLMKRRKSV
* marks the source's active call; other numbers are inactive results; i = inactive; · = no result shown.

SMILES	KCNK3 inh	KCNQ1 block	hERG rescue	Kir21 block	KCNQ1 pot	KCNK9 block
Cc1ccc(C(=O)NCC(C)NC(=O)c2ccc(C)c([N+](=O)[O-])c2)cc1[N+](=O)[O-] (centres undefined)	i	i	-13.6	0.53	i	i
CC(Oc1ccccc1)C(=O)N1CCCc2ccccc21 (centres undefined)	i	i	-9.4	-5.45*	i	i
O=C(CCl)N(c1ccccc1)c1c[nH]c2ccccc12	i	i	-3.5	-0.22	i	i
Cc1ccc(C(=O)C[n+]2cc(-c3ccc(C)cc3)n3c2CCCCC3)cc1	i	14*	-23.8	-2.54	i	i
CC(C)c1ccc(C(C)NC(=S)NC2CCCCC2)cc1 (centres undefined)	i	i	-8.0	-1.69	i	i
O=C(CSc1ncnc2sc(-c3ccccc3)cc12)NC1CCS(=O)(=O)C1 (centres undefined)	i	i	-5.4	-0.58	i	i
CCn1c(=S)[nH]c2scc(-c3cccs3)c2c1=O	i	i	100.5*	0.07	112*	i
Clc1ccc2c(c1)C(N1CCNCC1)Cc1ccccc1S2 (centres undefined)	i	6*	-22.6	-13.6*	i	i
COC(=O)C1=C(C)N(Cc2ccccc2)C(=NCc2cc(OC)c(OC)c(OC)c2)N[C@H]1c1cccc(F)c1	i	i	-7.2	-5.22*	i	i
CCOC(=O)C(=Cc1ccc2c(c1)OCO2)c1ccccc1	-9.8*	·	·	·	·	·
Cn1c(SCC(=O)Nc2cc(Cl)cc(Cl)c2)nnc1-c1ccc2nonc2c1	i	i	-8.6	0.6	i	i
CC1CCCCN1C(=O)c1cccc(NC2=C(Cl)C(=O)N(Cc3ccccc3)C2=O)c1 (centres undefined)	-11.2*	·	·	·	·	·
COc1cc(CCCN2C(N)=NC[C@@H]2Cc2ccccc2)cc(OC)c1OC	i	i	-7.6	-1.62	i	i
CC(c1ccccc1)N1CCC(CNC(=S)Nc2cccc(Cl)c2)C1 (centres undefined)	i	i	-14.1	-5.89*	i	i
CCn1nc(C)c(CN2CCC(Oc3ccc(C(=O)N4CCCC4)cc3)CC2)c1C	i	i	-6.3	-0.34	i	i
c1ccc(Cc2noc(CN3CCCN(C4Cc5ccccc5C4)CC3)n2)cc1	i	i	-17.4	0	i	i
OC(CNCc1ccccc1)(c1ccc(F)cc1)c1ccc(F)cc1	i	i	-13.4	-7.32*	i	-7.73*
COCCNC(=O)[C@H]1C[C@@H]1[C@H](NP(=O)(c1ccccc1)c1ccccc1)c1ccccc1	i	·	·	·	·	·
O=C(Cc1coc2cc(O)ccc12)N1CCN(S(=O)(=O)c2ccc(Br)cc2)CC1	i	·	·	·	·	·
CCN1C(=O)/C(=C/c2ccc(C)s2)NC1=S	i	i	10.0*	-0.11	10*	i
c1ccc(-c2ccccc2OCCCCN2CCCCCC2)cc1	i	i	-12.2	-6.59*	i	i
CNC(=O)c1ccccc1NC(=O)c1ccc(C)c(S(=O)(=O)N2CCCCC2)c1	i	i	8.7*	-0.02	i	i
Nc1nc(Nc2ccccc2)nc(NCc2ccccc2)c1[N+](=O)[O-]	i	i	-4.1	0.83	i	i
OC(CNC1CCCCC1)COCCOc1ccc(Br)cc1 (centres undefined)	i	i	-10.9	-4.27*	i	i
CCn1nnc2cc(C(=O)Nc3cc(S(C)(=O)=O)ccc3Cl)ccc21	i	i	-13.1	-1.29	10*	i
SMILES	KCNK3 inh	KCNQ1 block	hERG rescue	Kir21 block	KCNQ1 pot	KCNK9 block
CCOc1ccc(S(=O)(=O)N2CCC(C(=O)NCc3ccccn3)CC2)cc1	i	i	-0.5	0.89	i	i
Cc1nc(CSc2nsc(/C=C/N(C)C)c2C#N)cs1	i	i	-8.6	-0.63	i	i
CCOC(=O)c1ccc(N=Nc2c(C)c(C#N)c(O)[nH]c2=O)cc1	i	i	-8.4	-0.06	i	i
COc1ccc(S(=O)(=O)Nc2cccc3c2O[C@H](CN(C)C(=O)Nc2ccc(C(F)(F)F)cc2)[C@@H](C)CN([C@H](C)CO)C3=O)cc1	i	·	·	·	·	·
CCN(CCCn1c(=S)[nH]c2ncccc2c1=O)c1ccccc1	i	i	38.2*	1.91	i	i
Cc1cnc(C(=O)OC(C(=O)c2ccccc2)c2ccccc2)cn1 (centres undefined)	i	·	·	·	·	·
CCOc1ccc(C(=O)NCCC(=O)N2CCC3(CC2)NCCc2[nH]cnc23)cc1OCC	i	i	-5.0	-0.33	i	i
CN(C)CC[C@@H](c1ccc(Cl)cc1)c1ccccn1	i	i	-8.1	-2.83	i	i
C=CCN1C(=O)/C(=C/C=C2/N(CC)c3ccc(S(=O)(=O)N(C)C)cc3N2CC)SC1=S	i	9*	-16.7	-12.2	i	i
c1cc(C2CCN(Cc3nc(-c4ccc5c(c4)OCO5)no3)CC2)ccn1	i	i	-16.3	0.51	i	i
CC(C)CN1C(=O)C(=O)N(CC(=O)N(C)CC(=O)Nc2ccc(Cl)c(C(F)(F)F)c2)C1=O	i	·	·	·	·	·
CCc1nnc(NC(=O)CCC(=O)N2CCN(C3CCCCC3)CC2)s1	i	i	4.4	-0.13	13*	i
OCCC1CN(Cc2ccc(-c3ccco3)cc2)CCN1Cc1ccsc1 (centres undefined)	i	i	-18.1	-4.52*	i	i
O=C1/C(=C/c2cccc(F)c2)Oc2cc(O)ccc21	i	14*	-8.4	-5.17	i	i
COc1cc(NC(=S)NNC(=O)C(C)(C)O)cc(OC)c1	i	i	8.9*	0	i	i
COc1ccc(Br)c(/C=N/NC(=O)COc2ccc(-c3ccccc3)cc2)c1	-9.24*	i	-12.6	-0.3	i	i
COc1ccc(CNCC(O)(c2ccc(F)cc2)c2ccc(F)cc2)cc1	i	i	-11.9	-8.35*	i	i
OC(COCCOc1ccc(Br)cc1)CN1CCN(Cc2ccccc2)CC1 (centres undefined)	i	i	-6.6	-7.4*	i	i
CC(C)C(C(=O)Nc1ccc(S(N)(=O)=O)cc1)N1C(=O)c2ccccc2C1=O (centres undefined)	i	i	-7.4	0.77	i	i
CCCN(Cc1ccco1)S(=O)(=O)c1ccc(OC)c(OC)c1	i	i	-12.4	-4.9*	i	i
NC(=O)CSc1nc2ccccc2c(=O)n1Cc1ccco1	i	i	-5.3	-0.9	i	i
Cc1ccc(N=Nc2ccc(O)c3ncccc23)cc1C	i	i	-1.0	-0.82	11*	i
COC(=O)c1ccc(OCCN2CCCCCC2)cc1	i	i	-12.3	0.05	i	i
CCOc1ccccc1NC(=O)c1ccc(NC(=O)c2ccco2)cc1	i	i	-8.3	0	i	-6.59*
O=C(COC(=O)c1ccccc1Br)NC(=O)NCc1ccccc1	i	·	·	·	·	·
CCN(CC)CCNC(=S)Nc1ccc2nc(N3CCN(C)CC3)cc(C)c2c1	i	i	-6.3	-0.02	i	i

Assay outcomes (PubChem)
